Source: ChEMBL document CHEMBL4130549, “Synthesis and bioactivities study of new antibacterial peptide mimics: The dialkyl cationic amphiphiles” (Eur J Med Chem, 2018)
Calls of active or inactive are those of the source. The calls are words filed in the database; no cut-off is given here.

Columns and labels:
[1] = tested on: Escherichia coli; test: Antibacterial activity against Escherichia coli ATCC 25922 after 16 to 20 hrs by broth microdilution method; format: functional
Summary of the method: (§1)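 Broth microdilution per CLSI in cation-adjusted Mueller-Hinton broth; 4-6 h cultures (~10⁸ CFU/mL) diluted to ~10⁶ CFU/mL and mixed 1:1 with twofold dilutions of water-dissolved compound (256 to 0.5 µg/mL). Incubated 16-20 h at 37 °C; MIC read visually. Each concentration run in duplicate, whole experiment repeated at least twice. MRSA, KPC and NDM-1 strains were clinical isolates.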

[2] = tested on: Klebsiella pneumoniae; test: Antibacterial activity against carbapenemase-producing Klebsiella pneumoniae after 16 to 20 hrs by broth microdilution method; format: functional; summary of the method: as §1
[3] = tested on: Enterobacteriaceae; test: Antibacterial activity against NDM-1-producing Enterobacteriaceae after 16 to 20 hrs by broth microdilution method; format: functional; summary of the method: as §1
[4] = Hemolytic activity in sheep RBC after 1 hr; format: ADME, cell-based, Ovis aries, Erythrocyte; settings: sheep red blood cells (erythrocytes)
Summary of the method: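 Sheep RBCs suspended at 5% in PBS; 150 µL added to 50 µL compound dilutions (5120 to 10 µg/mL series). Incubated 1 h at 37 °C, then centrifuged; supernatant absorbance read at 540 nm. Lysis (%) = (A−A0)/(Atotal−A0)×100, with untreated 5% RBC as A0 and 0.1% Triton X-100 as total.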

[5] = tested on: Staphylococcus aureus; test: Antibacterial activity against methicillin-resistant Staphylococcus aureus isolate M2 after 16 to 20 hrs by broth microdilution method; format: functional
Summary of the method: (§2)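 CLSI broth microdilution in cation-adjusted Mueller-Hinton broth. A 4-6 h culture was diluted to about 10⁶ CFU/mL and mixed 1:1 with twofold compound dilutions (256–0.5 µg/mL before mixing) prepared from aqueous stocks. Plates were incubated at 37 °C for 16-20 h. Each concentration was tested in duplicate, and the experiment was repeated at least twice.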

[6] = tested on: Staphylococcus aureus; test: Antibacterial activity against methicillin-resistant Staphylococcus aureus isolate M3 after 16 to 20 hrs by broth microdilution method; format: functional; summary of the method: as §2
[7] = tested on: Staphylococcus aureus; test: Antibacterial activity against methicillin-resistant Staphylococcus aureus isolate M5 after 16 to 20 hrs by broth microdilution method; format: functional; summary of the method: as §2
[8] = tested on: Staphylococcus aureus; test: Antibacterial activity against methicillin-resistant Staphylococcus aureus isolate M6 after 16 to 20 hrs by broth microdilution method; format: functional; summary of the method: as §2
[9] = tested on: Staphylococcus aureus; test: Antibacterial activity against methicillin-resistant Staphylococcus aureus isolate M7 after 16 to 20 hrs by broth microdilution method; format: functional; summary of the method: as §2
[10] = tested on: Staphylococcus aureus; test: Antibacterial activity against methicillin-resistant Staphylococcus aureus isolate M9 after 16 to 20 hrs by broth microdilution method; format: functional; summary of the method: as §2
[11] = tested on: Klebsiella pneumoniae; test: Antibacterial activity against carbapenemase-producing Klebsiella pneumoniae isolate K3 after 16 to 20 hrs by broth microdilution method; format: functional; summary of the method: as §1
[12] = tested on: Klebsiella pneumoniae; test: Antibacterial activity against carbapenemase-producing Klebsiella pneumoniae isolate K5 after 16 to 20 hrs by broth microdilution method; format: functional; summary of the method: as §1
[13] = tested on: Klebsiella pneumoniae; test: Antibacterial activity against carbapenemase-producing Klebsiella pneumoniae isolate K7 after 16 to 20 hrs by broth microdilution method; format: functional; summary of the method: as §1
[14] = tested on: Klebsiella pneumoniae; test: Antibacterial activity against carbapenemase-producing Klebsiella pneumoniae isolate K8 after 16 to 20 hrs by broth microdilution method; format: functional; summary of the method: as §1
[15] = tested on: Klebsiella pneumoniae; test: Antibacterial activity against carbapenemase-producing Klebsiella pneumoniae isolate K9 after 16 to 20 hrs by broth microdilution method; format: functional; summary of the method: as §1
[16] = tested on: Klebsiella pneumoniae; test: Antibacterial activity against carbapenemase-producing Klebsiella pneumoniae isolate K10 after 16 to 20 hrs by broth microdilution method; format: functional; summary of the method: as §1
[17] = tested on: Enterobacteriaceae; test: Antibacterial activity against NDM-1-producing Enterobacteriaceae isolate N3 after 16 to 20 hrs by broth microdilution method; format: functional; summary of the method: as §1
[18] = tested on: Enterobacteriaceae; test: Antibacterial activity against NDM-1-producing Enterobacteriaceae isolate N7 after 16 to 20 hrs by broth microdilution method; format: functional; summary of the method: as §1
[19] = tested on: Enterobacteriaceae; test: Antibacterial activity against NDM-1-producing Enterobacteriaceae isolate N8 after 16 to 20 hrs by broth microdilution method; format: functional; summary of the method: as §1
[20] = tested on: Enterobacteriaceae; test: Antibacterial activity against NDM-1-producing Enterobacteriaceae isolate N9 after 16 to 20 hrs by broth microdilution method; format: functional; summary of the method: as §1
[21] = tested on: Enterobacteriaceae; test: Antibacterial activity against NDM-1-producing Enterobacteriaceae isolate N10 after 16 to 20 hrs by broth microdilution method; format: functional; summary of the method: as §1
[22] = tested on: Staphylococcus aureus; test: Bactericidal activity against methicillin-resistant Staphylococcus aureus after 20 to 24 hrs by broth microdilution method; format: functional
Summary of the method: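 For MBC, 20 µL from wells of the broth microdilution MIC plate showing little or no turbidity was plated on agar and incubated 20-24 h at 37 °C. MBC was the lowest concentration giving no colonies.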

[23] = tested on: Staphylococcus aureus; test: Bactericidal activity against methicillin-resistant Staphylococcus aureus after 20 to 24 hrs in presence of 50% plasma by broth microdilution method; format: functional, organism-based
Summary of the method: (§3)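 MRSA at 10⁵ CFU/mL in 50% Mueller-Hinton broth plus 50% sheep serum, plasma or defibrinated whole blood. Serum and plasma were separated by centrifugation at 3,500 rpm for 10 min. Aqueous compound dilutions (512–4 µg/mL before mixing) were combined 1:3 with the suspension and incubated 20-24 h at 37 °C. Wells were plated on Mueller-Hinton agar for a further 20-24 h; MBC was taken as no colonies.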

[24] = tested on: Staphylococcus aureus; test: Bactericidal activity against methicillin-resistant Staphylococcus aureus after 20 to 24 hrs in presence of 50% blood by broth microdilution method; format: functional, organism-based; summary of the method: as §3
[25] = tested on: Staphylococcus aureus; test: Ratio of MBC for methicillin-resistant Staphylococcus aureus in presence of 50% serum to MBC for methicillin-resistant Staphylococcus aureus; format: functional; summary of the method: as §3
[26] = tested on: Staphylococcus aureus; test: Ratio of MBC for methicillin-resistant Staphylococcus aureus in presence of 50% blood to MBC for methicillin-resistant Staphylococcus aureus; format: functional; summary of the method: as §3
[27] = tested on: Staphylococcus aureus; test: Induction of cytoplasmic membrane depolarization in Staphylococcus aureus ATCC 29213 at 20 ug/ml measured every 2 mins for 12 mins by diSC35 staining based fluorescence assay; format: functional, organism-based
Summary of the method: (§4)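 Mid-log cells (4–6 h) pelleted, washed and resuspended (~10^8 CFU/mL) in PBS for S. aureus, or in 5 mM HEPES, 5 mM glucose and 100 mM KCl (1:1:1) for E. coli. Preloaded with diSC35 (10 µM, 50 µL), 30 min for S. aureus and 40 min plus EDTA (200 µM, 50 µL) for E. coli. Baseline read 8 min (ex 622/em 670 nm), then compound added to 20 µg/mL final and read every 2 min for 12 min. Water control.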

[28] = tested on: Escherichia coli; test: Induction of cytoplasmic membrane depolarization in Escherichia coli ATCC 25922 at 20 ug/ml measured every 2 mins for 12 mins by diSC35 staining based fluorescence assay; format: functional, organism-based; summary of the method: as §4
[29] = tested on: Escherichia coli; test: Induction of inner membrane permeabilization in Escherichia coli ATCC 25922 at 20 ug/ml measured every 2 mins for 12 mins by propidium iodide staining based fluorescence assay; format: functional, organism-based
Summary of the method: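 Mid-log cells (~10^8 CFU/mL) pre-incubated with propidium iodide (10 µM, 50 µL), 30 min for S. aureus and 40 min for E. coli. Fluorescence (ex 535/em 617 nm) read for 8 min, then compound added to 20 µg/mL final and monitored every 2 min for 12 min. Water-treated control.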

[30] = tested on: Escherichia coli; test: Induction of outer membrane permeabilization in Escherichia coli ATCC 25922 at 20 ug/ml measured every 2 mins for 12 mins by NPN staining based fluorescence assay; format: functional, organism-based
Summary of the method: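 Mid-log E. coli (~10^8 CFU/mL) in black plates pre-incubated about 40 min with NPN (10 µM, 50 µL). Baseline read 8 min (ex 350/em 420 nm), then compound added to 20 µg/mL final and fluorescence followed every 2 min for 12 min. Water-treated control.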

Compound	MIC [1] [µg/mL]	MIC [2] [µg/mL]	MIC [3] [µg/mL]	HC50 at 1 h [4] [µg/mL]	MIC [5] [µg/mL]	MIC [6] [µg/mL]	MIC [7] [µg/mL]	MIC [8] [µg/mL]	MIC [9] [µg/mL]	MIC [10] [µg/mL]	MIC [11] [µg/mL]	MIC [12] [µg/mL]	MIC [13] [µg/mL]	MIC [14] [µg/mL]	MIC [15] [µg/mL]	MIC [16] [µg/mL]	MIC [17] [µg/mL]	MIC [18] [µg/mL]	MIC [19] [µg/mL]	MIC [20] [µg/mL]	also measured
CCCCCCCCN(CCCCCCCC)C(=O)[C@@H](N)CCCN=C(N)N.Cl.Cl.Cl	2	4	4	124	1	0.5	1	0.5	0.5	1	4	8	8	4	8	4	8	4	4	8	MIC [21]: 8 µg/mL; MBC [22]: 4 to 8 µg/mL; Activity [23]: Active; Activity [24]: inactive; Ratio [25]: 1 - 2; Ratio [26]: 8 - 16; Activity [27]: Active; Activity [28]: Active; Activity [29]: Active; Activity [30]: Active
CCCCCCCCN(CCCCCCCC)C(=O)[C@@H](N)CCCCN.Cl.Cl	2	1	4	225	1	1	1	0.5	0.5	1	2	2	2	1	2	2	8	8	8	8	MIC [21]: 8 µg/mL; MBC [22]: 4 to 8 µg/mL; Activity [23]: Active; Activity [24]: inactive; Ratio [25]: 1 - 2; Ratio [26]: 8 - 16; Activity [27]: Active; Activity [28]: Active; Activity [29]: Active; Activity [30]: Active
CCCCCCCCCCN(CCCCCCCCCC)C(=O)[C@@H](N)CCCN=C(N)N.Cl.Cl.Cl	8	4	4	87	1	2	2	2	2	2	4	4	4	4	4	4	4	4	4	8	MIC [21]: 8 µg/mL; MBC [22]: 4 to 8 µg/mL; Activity [23]: Active; Activity [24]: inactive; Ratio [25]: 1 - 2; Ratio [26]: 8 - 16; Activity [27]: Active; Activity [28]: Active; Activity [29]: Active; Activity [30]: Active
CCCCCCCCCN(CCCCCCCCC)C(=O)[C@@H](N)CCCCN.Cl.Cl	2	2	2	133	1	1	1	1	1	1	2	2	2	2	2	2	2	2	2	4	MIC [21]: 4 µg/mL; MBC [22]: 4 to 8 µg/mL; Activity [23]: Active; Activity [24]: inactive; Ratio [25]: 1 - 2; Ratio [26]: 8 - 16; Activity [27]: Active; Activity [28]: Active; Activity [29]: Active; Activity [30]: Active
